Activity and TGI data for 18 compounds are collected here from ChEMBL document CHEMBL3797096, “Synthesis and in vitro evaluation of (R), (S) and (R/S)-2-hexyne-1,4-diol, a natural product produced by fungus Clitocybe catinus, and related analogs as potential anticancer agents” (Bioorg Med Chem Lett, 2016).

The subject of series [1] is NCI-H292. The series can be described thus: Cytotoxicity against human NCI-H292 cells assessed as cell death at 100 ug/ml after 72 hrs by MTT assay. The format is functional. The essentials: (§1)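 Single-concentration colorimetric MTT screen of test compounds at a fixed final concentration. Incubation was 72 h, and the read-out was growth inhibition of the tumour cell lines. Values are given as means with standard deviations. Doxorubicin served as the positive control.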
A general note: Formazan colour is commonly taken as a measure of viable cells.

A short description of series [2]: Cytotoxicity against human Hep2 cells assessed as cell death at 100 ug/ml after 72 hrs by MTT assay. The class given is functional, HEp-2. In a few lines: as §1
The test system of series [3] is RAW264.7. Description: Cytotoxicity against mouse RAW264.7 cells at 100 ug/ml after 72 hrs by MTT assay. The format is cell-based. As to conditions: raw264.7, 72 h. The essentials: (§2)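 Single-concentration screen of mouse cells at 100 µg/mL final concentration. Viability read by colorimetric MTT assay after 72 h of incubation; percent growth inhibition given as means (standard deviations); doxorubicin as positive control.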

For series [4], the system named is NCI-H292. Description: Cytotoxicity against human NCI-H292 cells after 72 hrs by MTT assay. The format is functional, cell-based. The essentials:
(§3)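 Colorimetric MTT assay on human tumour cells after 72 h of incubation; values expressed as means (standard deviations), with doxorubicin as positive control.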

A short description of series [5]: Cytotoxicity against human HL60 cells assessed as cell death at 100 ug/ml after 72 hrs by MTT assay. The format is functional, HL-60. The essentials:
as §1

Series [6] deals with J774.A1. Description: Cytotoxicity against mouse J774.A1 cells at 100 ug/ml after 72 hrs by MTT assay. The conditions noted are these: j774.a1, 72 h. The class given is cell-based. The essentials: as §2
For series [7], the system named is HL-60. Description: Cytotoxicity against human HL60 cells after 72 hrs by MTT assay. The format is functional, cell-based. The essentials: as §3
Series [8] concerns HEp-2. The series can be described thus: Cytotoxicity against human Hep2 cells after 72 hrs by MTT assay. The format is functional, cell-based. The essentials: as §3
Series [9] concerns K562. Description: Cytotoxicity against human K562 cells assessed as cell death at 100 ug/ml after 72 hrs by MTT assay. The class given is functional. In a few lines:
as §1

For series [10], the system named is MCF7. The series can be described thus: Cytotoxicity against human MCF7 cells after 72 hrs by MTT assay. The format is functional, cell-based. In a few lines: as §3
Series [11] deals with MCF7. The series can be described thus: Cytotoxicity against human MCF7 cells assessed as cell death at 100 ug/ml after 72 hrs by MTT assay. The class given is functional. In a few lines: as §1
The subject of series [12] is K562. The series can be described thus: Cytotoxicity against human K562 cells after 72 hrs by MTT assay. The format is functional, cell-based. In a few lines: as §3

SMILES strings stand for the structures. Calls of active or inactive are those of the source. The calls are words filed in the database; no cut-off is given here.

In the case of `CC(O)C#CCO` (stereo unspecified), the Activity in series [1], in series [2], in [3], in series [5], in series [6] and in series [9] was 100% throughout. Also, in series [11], the Activity was determined as 100%. The TGI result in [4], in series [7], in [8], in series [10] and in series [12] was “Active” throughout.
As for `CC[C@H](O)C#CCO`, the Activity in series [1] amounted to 85%; in series [2] it was 31.3%; in series [3] it was 19.5%; in series [5], 1.4%; in series [6], 1.7%; in [9], 27%. The Activity in [11] was 51.6%.
Regarding `CCC(O)C#CCO` (stereo unspecified), the Activity in [1], in [2], in [3], in series [5], in series [6] and in series [9] was 100% throughout. The Activity in [11] was 100%. Also, the TGI result in series [4], in series [7], in series [8], in [10] and in [12] was “Active” in each case.
`CCC(C)(O)C#CCO` (stereo unspecified): the Activity is listed as 5% in series [1]; 0% in series [2]; 0% in series [3]; 13.3% in [5]; 61.2% in [6]; 16% in series [9]. Moreover, the Activity in series [11] worked out at 27.2%.
On to `CC(O)CC#CCCO` (stereo unspecified), for which the Activity is 71.5% in [1]; 84.1% in series [2]; 19.3% in [3]; 9.6% in series [5]; 15.7% in series [6]; 0% in [9]. Also, the Activity in series [11] came out at 69.5%.
Take `CCCC(O)C#CCO` (stereo unspecified): the Activity in series [1], in [2], in series [3], in series [5], in series [6] and in [9] was 100% in each case. In addition, in [11], the Activity is reported as 100%. Further, the TGI result in series [4], in [7], in series [8], in series [10] and in series [12] was “Active” in each case.
For the compound `CC(C)C(O)C#CC(C)(C)O` (stereo unspecified), the Activity turned out to be 21.5% in [1]; 0% in series [2]; 0% in series [3]; 7.3% in [5]; 55.3% in [6]; 9.7% in series [9]. Further, the Activity in series [11] stood at 40.7%.
For `CC(O)C#CCCO` (stereo unspecified), the Activity in [1] is listed as 0.3%; in series [2], 2.2%; in series [3], 9.4%; in series [5], 0%; in series [6], 16.5%; in series [9], 25.1%. In addition, the Activity in [11] was 17.8%.
As to `CC(C)C(O)C#CCCO` (stereo unspecified), the Activity in [1] came to 49.9%; in series [2], 85.7%; in [3], 17.8%; in [5] it was 0%; in series [6] it was 30.4%; in series [9], 0%. Also, in [11], the Activity is on record as 54.1%.
`CC(O)CC#CCO` (stereo unspecified): the Activity in series [1] stood at 20.2%; in series [2] it was 14.8%; in [3], 8.5%; in [5], 11%; in series [6], 60.8%; in series [9] it was 0%. Also, the Activity in series [11] was 0%.
Regarding `CC[C@@H](O)C#CCO`, the Activity in series [1] amounted to 55.7%; in series [2] it was 38.8%; in series [3], 9.6%; in series [5], 12.1%; in series [6], 0.2%; in series [9], 40.9%. For the same compound, the Activity in series [11] is listed as 52.5%.
For `CCCCCC(O)C#CCO` (stereo unspecified), the Activity in [1], in series [2], in [3], in series [5], in series [6] and in series [9] was 100% each time. For the same compound, in [11], the Activity amounted to 100%. Also, the TGI entry in series [4], in series [7], in [8], in series [10] and in [12] was “Active” each time.
Turning to `CC(O)C#CC1(O)CCCCC1` (stereo unspecified), the Activity in series [1] amounted to 6.6%; in series [2], 9.3%; in [3], 4.2%; in series [5] it was 8.9%; in [6], 57.5%; in [9], 16.7%. Further, the Activity in [11] turned out to be 40.8%.
As for `CCC(O)C#CCCO` (stereo unspecified), the Activity in series [1] worked out at 15.5%; in series [2] it was 12.9%; in [3] it was 6.1%; in [5], 5.1%; in series [6], 42.6%; in series [9], 0%. For the same compound, the Activity in [11] turned out to be 34.3%.
For `CC(C)C(O)C#CCO` (stereo unspecified), the Activity is given as 69.8% in series [1]; 42.7% in [2]; 17.8% in series [3]; 0% in [5]; 2% in [6]; 20.9% in [9]. Further, the Activity in series [11] is 28.7%.
On to `CC(O)C#CC(O)(c1ccccc1)c1ccccc1` (stereo unspecified), for which the Activity in series [1] was 91%; in series [2] it was 84%; in series [3] it was 95%; in series [5], 96.1%; in series [6] it was 93.1%; in [9], 80%. The Activity in series [11] was 27.3%.
With `COc1cccc2c1C(=O)c1c(O)c3c(c(O)c1C2=O)C[C@@](O)(C(=O)CO)C[C@@H]3O[C@H]1C[C@H](N)[C@H](O)[C@H](C)O1` [DOXORUBICIN], the Activity in series [1] turned out to be 94.1%; in series [2], 79.4%; in series [3], 96.5%; in [5], 92.9%; in series [6], 96%; in series [9], 91.7%. In addition, the Activity in series [11] stood at 74.8%.
For `OCC#CC(O)c1ccccc1` (stereo unspecified), the Activity was found to be 86.9% in series [1]; 28.1% in series [2]; 16% in series [3]; 29.5% in series [5]; 17.1% in series [6]; 3.8% in series [9]. In addition, in series [11], the Activity is on record as 68.1%.
